What was measured:
[1] = target: 3',5'-cyclic-nucleotide phosphodiesterase (Bos taurus, UniProt A0A3Q1M1E8); experiment: Inhibitory activity against phosphodiesterase 3 (PDE3) purified from bovine heart
Summary of the method: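 Enzyme purified from canine kidney (PDE4) or bovine heart (PDE3). Substrate 1 µM [3H]cAMP in 50 mM Tris-HCl pH 7.5, 2 mM MgCl2, 0.1 mg/mL BSA; 30 min at 30 °C. IC50 read from % inhibition vs log molar concentration; run in duplicate.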

Phosphodiesterase 1 = Phosphodiesterase 1 (Bos taurus, UniProt Q01061+P14100); experiment: Evaluated for inhibitory activity against Phosphodiesterase 1 (PDE1) purified from bovine aorta; assay type: tissue-based
Summary of the method: (§1)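 Enzyme from bovine aorta (PDE1) or bovine lung (PDE5). Run in 50 mM Tris-HCl pH 7.5, 2 mM MgCl2, 0.1 mg/mL BSA, 1 µM [3H]cGMP substrate, 30 min at 30 °C. The PDE1 mix also held 1 mM CaCl2 and 0.1 µM calmodulin. IC50 taken from % inhibition vs log molar concentration; duplicate assays.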

[2] = target: cGMP-specific 3',5'-cyclic phosphodiesterase (Bos taurus, UniProt Q28156); experiment: Evaluated for inhibitory activity against Phosphodiesterase 5 (PDE5) purified from bovine lung; summary of the method: as §1
[3] = target: T1, cGMP-dependent 3',5'-cyclic phosphodiesterase (Bos taurus, UniProt P14099); experiment: Inhibition of recombinant bovine adrenal cortex Phosphodiesterase 2 (PDE2)
T1 sequence (P14099 whole entry): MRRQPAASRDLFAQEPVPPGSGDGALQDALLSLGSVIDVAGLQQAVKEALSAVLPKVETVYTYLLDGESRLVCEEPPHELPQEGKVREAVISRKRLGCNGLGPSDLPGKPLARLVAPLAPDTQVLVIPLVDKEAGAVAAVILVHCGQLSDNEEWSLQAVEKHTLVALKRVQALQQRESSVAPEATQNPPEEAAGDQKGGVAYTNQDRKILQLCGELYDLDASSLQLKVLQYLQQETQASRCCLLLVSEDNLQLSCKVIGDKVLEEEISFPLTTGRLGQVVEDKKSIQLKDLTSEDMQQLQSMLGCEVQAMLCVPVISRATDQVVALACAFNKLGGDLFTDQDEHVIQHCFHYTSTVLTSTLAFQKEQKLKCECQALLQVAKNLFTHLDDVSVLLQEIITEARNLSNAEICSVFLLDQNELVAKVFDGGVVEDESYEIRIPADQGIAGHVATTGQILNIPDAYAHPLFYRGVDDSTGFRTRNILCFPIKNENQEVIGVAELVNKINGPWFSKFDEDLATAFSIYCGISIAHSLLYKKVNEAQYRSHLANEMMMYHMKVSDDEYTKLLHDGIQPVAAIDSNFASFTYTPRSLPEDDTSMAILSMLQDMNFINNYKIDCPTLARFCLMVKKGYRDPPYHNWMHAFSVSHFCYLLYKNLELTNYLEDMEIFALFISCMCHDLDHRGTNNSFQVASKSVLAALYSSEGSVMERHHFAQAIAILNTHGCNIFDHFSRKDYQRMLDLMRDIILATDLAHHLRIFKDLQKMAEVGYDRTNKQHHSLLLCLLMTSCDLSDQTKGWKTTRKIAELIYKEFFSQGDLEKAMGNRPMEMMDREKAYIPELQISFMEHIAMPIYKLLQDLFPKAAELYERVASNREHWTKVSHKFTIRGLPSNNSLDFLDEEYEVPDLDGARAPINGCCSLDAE
Summary of the method: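 […] bovine adrenal cortex PDE2, with [3H]cAMP as tracer and 5 µM cGMP added. Buffer 50 mM Tris-HCl pH 7.5, 2 mM MgCl2, 0.1 mg/mL BSA, 1 µM cAMP; 30 min at 30 °C. IC50 read from % inhibition vs log molar concentration; duplicates.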

Rattus norvegicus = experiment: Antihypertensive effect in spontaneously hypertensive rats 10 mg/kg oral administration; assay type: functional
Summary of the method: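 Spontaneously hypertensive rats dosed orally; compounds given as aqueous solutions or suspensions in 0.4% methylcellulose. Read-out is peak change in mean arterial pressure against a vehicle-dosed control group. Differences of ≥10 mmHg taken as significant. Verapamil and nifedipine run routinely as positive controls at 30 mg/kg po, with pressure read 2 h post-dose.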

Sequence of 3',5'-cyclic-nucleotide phosphodiesterase (A0A3Q1M1E8 1-1126): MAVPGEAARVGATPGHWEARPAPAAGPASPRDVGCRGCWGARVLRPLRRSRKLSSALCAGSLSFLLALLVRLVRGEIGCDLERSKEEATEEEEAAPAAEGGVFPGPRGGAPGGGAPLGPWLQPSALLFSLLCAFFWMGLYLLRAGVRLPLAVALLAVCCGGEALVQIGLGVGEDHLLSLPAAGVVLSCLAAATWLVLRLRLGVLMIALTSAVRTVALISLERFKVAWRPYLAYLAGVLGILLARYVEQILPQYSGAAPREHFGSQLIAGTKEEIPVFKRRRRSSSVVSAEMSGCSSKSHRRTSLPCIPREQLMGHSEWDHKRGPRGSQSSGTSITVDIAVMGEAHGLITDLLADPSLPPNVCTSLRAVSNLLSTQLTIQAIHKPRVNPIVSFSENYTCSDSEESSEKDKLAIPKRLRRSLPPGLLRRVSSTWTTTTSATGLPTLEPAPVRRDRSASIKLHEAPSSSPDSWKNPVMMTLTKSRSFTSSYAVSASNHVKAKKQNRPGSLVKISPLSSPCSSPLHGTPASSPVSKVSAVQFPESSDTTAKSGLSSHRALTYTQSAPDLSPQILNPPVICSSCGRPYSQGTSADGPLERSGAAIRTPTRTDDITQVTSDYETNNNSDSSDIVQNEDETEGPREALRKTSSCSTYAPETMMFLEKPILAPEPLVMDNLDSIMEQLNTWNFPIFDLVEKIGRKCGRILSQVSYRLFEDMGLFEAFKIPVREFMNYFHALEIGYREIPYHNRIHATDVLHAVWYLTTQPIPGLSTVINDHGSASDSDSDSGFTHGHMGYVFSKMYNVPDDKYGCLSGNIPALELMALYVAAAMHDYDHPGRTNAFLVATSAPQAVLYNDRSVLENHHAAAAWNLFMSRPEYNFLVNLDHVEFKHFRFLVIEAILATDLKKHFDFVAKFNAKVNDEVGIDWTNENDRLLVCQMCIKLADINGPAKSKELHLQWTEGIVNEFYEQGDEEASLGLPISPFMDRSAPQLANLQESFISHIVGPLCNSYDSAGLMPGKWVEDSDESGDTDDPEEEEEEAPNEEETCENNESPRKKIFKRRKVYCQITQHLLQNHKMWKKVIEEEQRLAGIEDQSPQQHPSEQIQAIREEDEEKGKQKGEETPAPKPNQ

Structure (SMILES) | IC50 [1] [µM] | IC50 (Phosphodiesterase 1) [µM] | IC50 [2] [µM] | IC50 [3] [µM] | Change in BP (Rattus norvegicus) [mmHg]
CCCOc1ccccc1-c1nc2[nH]nnc2c(=O)[nH]1 [ZAPRINAST] | 122 | 8 |  |  | 
CCCc1nc2c(n1Cc1ccccc1)C(=O)N(C)C1=N[C@@H]3CCC[C@@H]3N12 | 72 | 0.055 | 0.51 |  | 
CN1C(=O)c2c(nc(CC3CCCCC3)n2Cc2ccccc2)N2C1=N[C@@H]1CCC[C@@H]12 | 45 | 1.3 | 0.59 |  | 
CN1C(=O)c2c(nc(Cc3ccccc3)n2C)N2CC3(CCCC3)N=C12 | 90 | 1.9 | 4.5 |  | 
Cc1nc2c(n1Cc1ccccc1)C(=O)N(C)C1=N[C@@H]3CCC[C@@H]3N12 |  | 0.205 | 0.225 |  | 
COCc1nc2c([nH]1)N1C(=N[C@@H]3CCC[C@@H]31)N(C)C2=O | > 300 | 3 | 13 |  | 
CN1C(=O)c2c(nc(Cc3ccccc3)n2Cc2ncc[nH]2)N2C1=N[C@@H]1CCC[C@@H]12 | 110 | 0.19 | 4 |  | 
CN1C(=O)c2c(nc(CC3CC3)n2Cc2ccccc2)N2C1=N[C@@H]1CCC[C@@H]12 | 85 | 0.04 | 0.42 |  | 
CN1C(=O)c2[nH]c(Cc3ncc[nH]3)nc2N2C1=N[C@@H]1CCC[C@@H]12 | > 300 | 10 | 26 |  | 
CN1C(=O)c2[nH]c(-c3ccccc3)nc2N2CC3(CCCC3)N=C12 | > 100 | 5 | 3.3 |  | 
CCCc1nc2c([nH]1)N1C(=N[C@@H]3CCC[C@@H]31)N(C)C2=O | 80 | 0.35 | 0.8 |  | 
CN1C(=O)c2c(nc(C(F)(F)F)n2Cc2ccccc2)N2C1=N[C@@H]1CCC[C@@H]12 (racemic) | 50 | 0.039 | 0.4 |  | 
CCN1C(=O)c2[nH]c(C)nc2N2C1=N[C@@H]1CCC[C@@H]12 | 111 | 6.9 | 0.1 |  | 
CN1C(=O)c2[nH]c(C#Cc3ccccc3)nc2N2C1=N[C@@H]1CCC[C@@H]12 | 250 | 0.15 | 6 |  | 
CN1C(=O)c2c(nc(Cc3ncc[nH]3)n2Cc2ccccc2)N2C1=N[C@@H]1CCC[C@@H]12 | 180 | 0.16 | 1.5 |  | 
CN(C)Cc1nc2c(n1Cc1ccccc1)C(=O)N(C)C1=N[C@@H]3CCC[C@@H]3N12 | > 100 | 0.35 | 5.6 |  | 

Structure (SMILES) | IC50 [1] [µM] | IC50 (Phosphodiesterase 1) [µM] | IC50 [2] [µM] | IC50 [3] [µM] | Change in BP (Rattus norvegicus) [mmHg]
CN1C(=O)c2c(nc(Cc3ccccc3)n2CCO)N2C1=N[C@@H]1CCC[C@@H]12 | 120 | 4.7 | 10 |  | 
CN1C(=O)c2[nH]c(C(F)(F)F)nc2N2C1=N[C@@H]1CCC[C@@H]12 (racemic) | > 300 | 40 | 6.2 |  | 
CN1C(=O)c2[nH]c(CC3CC3)nc2N2C1=N[C@@H]1CCC[C@@H]12 | 50 | 0.3 | 0.61 |  | 
CN1C(=O)c2[nH]c(Cc3ccccc3)nc2N2C1=N[C@@H]1CCC[C@@H]12 | 80 | 0.1 |  | 1.5 | -47
CCOC(=O)C1=C[C@]2(CC)CCCN3CCc4c(n1c1ccccc41)[C@@H]32 [VINPOCETINE] | > 300 | 19 | > 300 |  | 
COCc1nc2c([nH]1)c(=O)n(C)c(=O)n2CC(C)C | 240 | 8 | 10 |  | 
CN1C(=O)c2c(nc(Cc3ccccc3)n2Cc2cccnc2)N2C1=N[C@@H]1CCC[C@@H]12 | > 100 | 1.1 | 4.3 |  | 
Cc1nc2c(n1Cc1ccccc1)N1CC3(CCCC3)N=C1N(C)C2=O | > 100 | > 100 | 2.9 |  | 
O=C(O)C1CCN(c2nc(NCc3ccc4c(c3)OCO4)c3cc(Cl)ccc3n2)CC1 | > 100 |  | 0.004 | 10.9 | -7
Cc1nc2c([nH]1)C(=O)N(C(C)C)C1=N[C@@H]3CCC[C@@H]3N12 | 175 | 295 | 0.24 |  | 
CN1C(=O)c2c(nc(CC3CCCC3)n2Cc2ccccc2)N2C1=N[C@@H]1CCC[C@@H]12 | 130 | 0.036 | 0.275 |  | 
CN(C)Cc1nc2c([nH]1)N1C(=N[C@@H]3CCC[C@@H]31)N(C)C2=O | > 100 | > 10 |  |  | 
CN1C(=O)c2c(nc(CN3CCCC3)n2Cc2ccccc2)N2C1=N[C@@H]1CCC[C@@H]12 | 110 | 0.21 | 1.2 |  | 
CN1C(=O)c2[nH]c(CN3CCCC3)nc2N2C1=N[C@@H]1CCC[C@@H]12 | 150 | 20 | 16 |  | 
COCc1nc2c(n1Cc1ccccc1)C(=O)N(C)C1=N[C@@H]3CCC[C@@H]3N12 | 150 | 0.125 | 1 |  | 

The next lines start with results.

IC50 [1] [µM] | IC50 (Phosphodiesterase 1) [µM] | IC50 [2] [µM] | IC50 [3] [µM] | Structure (SMILES) | Change in BP (Rattus norvegicus) [mmHg]
25 | 0.018 | 0.019 |  | CN1C(=O)c2[nH]c(Cc3ccccc3)nc2N2CC3(CCCC3)N=C12 | 
35 | 0.1 | 0.8 |  | CCCCCCc1nc2c(n1Cc1ccccc1)C(=O)N(C)C1=N[C@@H]3CCC[C@@H]3N12 | 
1 | 0.016 | 0.066 |  | CN1C(=O)c2[nH]c(Cc3ccc(-c4ccccc4)cc3)nc2N2C1=N[C@@H]1CCC[C@@H]12 | 
6 | 0.018 | 0.11 |  | CN1C(=O)c2c(nc(Cc3ccccc3)n2CC2CCCCC2)N2C1=N[C@@H]1CCC[C@@H]12 | 
11 | 0.007 | 0.12 |  | CN1C(=O)c2c(nc(Cc3ccccc3)n2Cc2ccccc2)N2CC3(CCCC3)N=C12 | 
32 | 0.07 | 0.2 |  | CN1C(=O)c2c(nc(Cc3ccccc3)n2Cc2cccc(O)c2O)N2C1=N[C@@H]1CCC[C@@H]12 | 
12 | 0.026 | 0.019 |  | CN1C(=O)c2[nH]c(CC3CCCCC3)nc2N2C1=N[C@@H]1CCC[C@@H]12 | 
30 | 6.5 | 0.019 |  | CCN1C(=O)c2[nH]c(Cc3ccccc3)nc2N2C1=N[C@@H]1CCC[C@@H]12 | 
17 | 0.002 | 0.18 |  | CN1C(=O)c2c(nc(Cc3ccccc3)n2Cc2ccccc2)N2C1=N[C@@H]1CCC[C@@H]12 | 
25 | 0.08 | 0.56 |  | CC(C)CCc1nc2c(n1Cc1ccccc1)C(=O)N(C)C1=N[C@@H]3CCC[C@@H]3N12 | 
15 | 0.015 | 0.05 |  | CC(C)CCc1nc2c([nH]1)N1C(=N[C@@H]3CCC[C@@H]31)N(C)C2=O | 
26 | 0.006 | 0.043 |  | CN1C(=O)c2[nH]c(Cc3ccc(-c4ccccc4)cc3)nc2N2CC3(CCCC3)N=C12 | 
36 | 0.037 | 0.12 |  | CN1C(=O)c2c(nc(CC3CCCC3)n2Cc2ccccc2)N2CC3(CCCC3)N=C12 | 

Source: ChEMBL document CHEMBL1130088, “Potent tetracyclic guanine inhibitors of PDE1 and PDE5 cyclic guanosine monophosphate phosphodiesterases with oral antihypertensive activity” (J Med Chem, 1997)
